The values that follow come from ChEMBL document CHEMBL4052828, “Discovery of 4-((7H-Pyrrolo[2,3-d]pyrimidin-4-yl)amino)-N-(4-((4-methylpiperazin-1-yl)methyl)phenyl)-1H-pyrazole-3-carboxamide (FN-1501), an FLT3- and CDK-Kinase Inhibitor with Potentially High Efficiency against Acute Myelocytic Leukemia” (J Med Chem, 2018).

Data set [1] deals with T1, Receptor-type tyrosine-protein kinase FLT3 (Homo sapiens, UniProt P36888).
T1 sequence (P36888 whole entry): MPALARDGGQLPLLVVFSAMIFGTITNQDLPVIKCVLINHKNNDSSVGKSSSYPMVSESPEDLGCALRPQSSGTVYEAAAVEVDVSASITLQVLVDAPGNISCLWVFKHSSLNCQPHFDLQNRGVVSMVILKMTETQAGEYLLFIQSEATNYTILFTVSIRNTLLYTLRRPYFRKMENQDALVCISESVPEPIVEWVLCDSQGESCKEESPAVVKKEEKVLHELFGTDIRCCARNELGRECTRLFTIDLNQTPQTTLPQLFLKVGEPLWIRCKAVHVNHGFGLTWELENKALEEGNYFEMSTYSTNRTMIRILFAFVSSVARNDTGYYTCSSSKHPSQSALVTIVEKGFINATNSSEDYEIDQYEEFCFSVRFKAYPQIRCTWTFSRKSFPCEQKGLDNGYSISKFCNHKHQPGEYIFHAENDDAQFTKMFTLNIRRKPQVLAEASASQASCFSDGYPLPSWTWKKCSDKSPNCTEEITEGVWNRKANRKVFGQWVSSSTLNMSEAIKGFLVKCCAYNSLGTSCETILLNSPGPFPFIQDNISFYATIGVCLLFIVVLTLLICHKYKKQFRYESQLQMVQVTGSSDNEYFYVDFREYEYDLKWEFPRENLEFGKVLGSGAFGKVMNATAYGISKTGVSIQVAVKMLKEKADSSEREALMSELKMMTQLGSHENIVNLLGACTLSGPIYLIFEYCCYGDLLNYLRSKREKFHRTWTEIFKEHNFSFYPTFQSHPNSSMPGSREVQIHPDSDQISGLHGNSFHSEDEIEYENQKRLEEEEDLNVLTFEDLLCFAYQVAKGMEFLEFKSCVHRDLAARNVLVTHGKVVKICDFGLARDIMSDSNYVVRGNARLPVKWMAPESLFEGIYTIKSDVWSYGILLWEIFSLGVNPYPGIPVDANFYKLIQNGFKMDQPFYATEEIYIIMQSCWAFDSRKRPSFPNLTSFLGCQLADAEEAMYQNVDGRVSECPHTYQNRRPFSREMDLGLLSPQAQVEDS
As to the kind of experiment: Inhibition of human FLT3 using EAIYAAPFAKKK as substrate preincubated for 20 mins followed by [gamma-33P]-ATP addition measure after 120 mins by filter binding method. A digest of the protocol: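 Compound preincubated with kinase 20 min at room temperature. Filter-binding read-out, curve-fitted IC50; mean ± SD of three independent experiments.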

Data set [2] concerns MV4-11. As to the kind of experiment: Growth inhibition of human MV4-11 cells after 72 hrs by CellTiter-Glo assay. Particulars: MV4-11, 72 h. The data set is classed as functional, cell-based. In short, it runs like this: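 MV4-11 cells grown in IMDM with 10% FBS, 2% L-glutamine and 1% pen/strep at 37 °C, 5% CO2. Seeded at 10000 cells/well and exposed to compound at various concentrations for 72 h. Viability read by CellTiter-Glo luminescence.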

The target in a further data set is CDK6/cyclin D1 (Homo sapiens, UniProt Q00534). As to the kind of experiment: Inhibition of human CDK6/Cyclin D1 using RB protein as substrate preincubated for 20 mins followed by [gamma-33P]-ATP addition measure after 120 mins by filter binding method. Format: protein-complex assay. In short, it runs like this: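 Compound preincubated with kinase 20 min at room temperature. Reaction started with 10 μM [γ-33P]ATP and run 120 min at 25°C. Filter-binding read-out, curve-fitted IC50; mean ± SD of three independent experiments.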
Chain of CDK6/cyclin D1 (P24385 whole entry): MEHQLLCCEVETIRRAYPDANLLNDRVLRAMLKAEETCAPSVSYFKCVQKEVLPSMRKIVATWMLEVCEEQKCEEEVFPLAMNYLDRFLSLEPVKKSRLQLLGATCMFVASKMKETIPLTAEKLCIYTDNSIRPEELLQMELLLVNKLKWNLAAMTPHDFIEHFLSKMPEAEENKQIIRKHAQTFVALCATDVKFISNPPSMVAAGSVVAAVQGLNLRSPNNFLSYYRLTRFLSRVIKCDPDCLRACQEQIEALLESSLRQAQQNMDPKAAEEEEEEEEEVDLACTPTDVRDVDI
Chain of CDK6/cyclin D1 (Q00534 whole entry): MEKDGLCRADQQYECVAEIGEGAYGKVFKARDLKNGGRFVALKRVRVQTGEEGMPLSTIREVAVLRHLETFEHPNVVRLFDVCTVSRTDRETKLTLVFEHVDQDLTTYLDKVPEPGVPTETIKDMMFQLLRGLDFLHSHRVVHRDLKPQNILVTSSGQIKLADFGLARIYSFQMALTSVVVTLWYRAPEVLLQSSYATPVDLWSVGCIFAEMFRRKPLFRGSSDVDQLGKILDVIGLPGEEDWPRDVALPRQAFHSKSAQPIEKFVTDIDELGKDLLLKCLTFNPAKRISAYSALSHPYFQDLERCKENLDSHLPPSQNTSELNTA

In the next data set the test system is NCI-H82. As to the kind of experiment: Growth inhibition of human NCI-H82 cells after 72 hrs by CellTiter-Glo assay. The data set is classed as functional. Particulars: NCI-H82, 72 h.
A short description of data set [3]: Intrinsic clearance in rat liver microsomes by LC-MS/MS analysis. The data set is classed as ADME, microsome. Particulars: read-out: CLH.
Data set [4] can be described thus: Terminal half life in mouse liver microsomes by LC-MS/MS analysis. Format: ADME, microsome. Particulars: read-out: beta t1/2 (converted). A digest of the protocol: (§1)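 Metabolic stability measured by incubating compound in human, rat, mouse, dog and monkey liver microsomes. Terminal t1/2 determined.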
For orientation: Microsomes from liver hold many membrane-bound enzymes, among them those of drug oxidation.

A short description of data set [5]: Terminal half life in dog liver microsomes by LC-MS/MS analysis. The data set is classed as ADME, Canis lupus familiaris, microsome. Particulars: read-out: beta t1/2 (converted). In short, it runs like this:
as §1

A short description of data set [6]: Intrinsic clearance in dog liver microsomes by LC-MS/MS analysis. Particulars: read-out: CLH. The data set is classed as ADME, Canis lupus familiaris, microsome.
The nature of data set [7]: Terminal half life in cynomolgus monkey liver microsomes by LC-MS/MS analysis. Particulars: read-out: beta t1/2 (converted). Format: ADME, Macaca fascicularis, microsome. A digest of the protocol: as §1
For data set [8], the system named is MV4-11. As to the kind of experiment: Antitumor activity against human MV4-11 cells xenografted in nu/nu mouse assessed as tumor regression at 30 mg/kg, iv qd measured on day 21 relative to vehicle-treated control. Format: functional. (Xenograft models place foreign cells or tissue in a host animal.)
A further data set has as its system Mus musculus. As to the kind of experiment: Toxicity in nu/nu mouse xenografted with human MV4-11 cells assessed as body weight loss at 15 to 40 mg/kg, iv qd administered for 21 days measuring during compound dosing. Format: organism-based. Particulars: in vivo, 504 h. In short, it runs like this: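 Female nu/nu mice carried established MV4-11 xenografts. Once tumors reached 200 mm3, mice were grouped and given compound or vehicle by intravenous injection once daily at 15, 30 or 40 mg/kg/d for 21 days. A Cytarabine arm received 50 mg/kg/d iv. Body weight was tracked during dosing and expressed relative to initial weight set as 100%.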

Data set [9] can be described thus: Toxicity in ICR mouse administered via gavage measured for 12 days. Particulars: in vivo, po.
Data set [10] deals with MV4-11. As to the kind of experiment: Induction of apoptosis in human MV4-11 cells assessed as early apoptotic cells at 0.2 uM after 24 hrs by annexin V-FITC/propidium iodide staining-based flow cytometric method (reference value: 3.54%). Format: functional. In general terms: Flow cytometry measures light scatter and fluorescence of single cells or particles in a stream.

Data set [11] concerns MV4-11. As to the kind of experiment: Induction of apoptosis in human MV4-11 cells assessed as early apoptotic cells at 1 uM after 24 hrs by annexin V-FITC/propidium iodide staining-based flow cytometric method (reference value: 3.54%). The data set is classed as functional.
Data set [12] deals with MV4-11. As to the kind of experiment: Induction of apoptosis in human MV4-11 cells assessed as late apoptotic cells at 1 uM after 24 hrs by annexin V-FITC/propidium iodide staining-based flow cytometric method (reference value: 2.54%). Format: functional.
Data set [13] relates to MV4-11. As to the kind of experiment: Induction of apoptosis in human MV4-11 cells assessed as early apoptotic cells at 2 uM after 24 hrs by annexin V-FITC/propidium iodide staining-based flow cytometric method (reference value: 3.54%). The data set is classed as functional.
Data set [14] deals with MV4-11. As to the kind of experiment: Induction of apoptosis in human MV4-11 cells assessed as late apoptotic cells at 2 uM after 24 hrs by annexin V-FITC/propidium iodide staining-based flow cytometric method (reference value: 2.54%). The data set is classed as functional.
The test system of data set [15] is MV4-11. As to the kind of experiment: Cell cycle arrest in human MV4-11 cells assessed as accumulation at G0/G1 phase after 24 hrs by propidium iodide/BrdU staining-based flow cytometric method. Format: functional. In short, it runs like this:
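Cells treated with compound for 24 h, then fixed. Double-stained with propidium iodide and BrdU for flow cytometric analysis of cell cycle distribution.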

Data set [16] concerns the target Receptor-type tyrosine-protein kinase FLT3 (Homo sapiens) (UniProt P36888). As to the kind of experiment: Inhibition of FLT3 phosphorylation in human MV4-11 cells assessed as decrease in AKT phosphorylation at 0.02 to 1 uM after 24 hrs by Western blot analysis. The data set is classed as cell-based. In short, it runs like this: (§2)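 MV4-11 cells treated with increasing concentrations of compound for 24 h. Lysates immunoblotted for phosphorylated FLT3, STAT5, ERK, AKT and Rb.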

For a further data set, the species on record is Homo sapiens. As to the kind of experiment: Inhibition of CDK in human MV4-11 cells assessed as decrease in Rb phosphorylation at Ser807/811 after 24 hrs by Western blot analysis. Format: cell-based. In short, it runs like this: as §2
The next data set has as its system MGC-803. As to the kind of experiment: Growth inhibition of human MGC803 cells after 72 hrs by CellTiter-Glo assay. The data set is classed as functional. Particulars: MGC-803, 72 h.

Active and inactive are the calls of the source. The rule behind the calls is not given here.

One may read the IC50 as the concentration that inhibits the measured activity by half. Usually GI50 stands for the concentration at which growth is held to half of that of the control. For orientation: LD50 means the dose expected to kill half of the subjects tested. In the case of `CN1CCN(Cc2ccc(NC(=O)c3n[nH]cc3Nc3ncnc4[nH]ccc34)cc2)CC1`, the half-maximal inhibitory concentration (IC50) in data set [1] was 0.27 to 0.28 nM; with MV4-11 [2], 8 nM; on CDK6/cyclin D1, 1.96 nM. Also, the concentration for 50% growth inhibition (GI50) was determined as 110 nM in the data set on NCI-H82 and 370 nM in the data set on MGC-803. The CLint scaled was 40.3 mL/min/kg in data set [3] and 129 mL/min/kg in data set [6]. Besides, the half-life in data set [4] was 39.6 min; in [5], 15.4 min; in [7] it was 51.3 min. Besides, the Activity is 78.95% in the data set with MV4-11 [8]; “Non-Toxic” in the data set on Mus musculus; 15.02% in the data set on MV4-11 [10]; 31.56% with MV4-11 [11]; 14.79% in the data set on MV4-11 [12]; 54.13% in the data set on MV4-11 [13]. For the same compound, the Activity in the data set with MV4-11 [14] was 24.17%; in the data set with MV4-11 [15], “Dose-dependent effect”. Further, in data set [9], the LD50 at 288 h came out at 186 mg/kg. For the same compound, the inhibition result in data set [16] was “Active”. Further, the inhibition entry in the data set listed under Homo sapiens is “Dose-dependent effect”.
